From ChEMBL document CHEMBL1671641, “1,5-benzodiazepines, a novel class of hepatitis C virus polymerase nonnucleoside inhibitors” (Antimicrob Agents Chemother, 2008)

Assays:
Hepatitis C virus [1] = experiment: Inhibition of Hepatitis C virus 1b J4 recombinant NS5B Cdelta 21 RNA dependent RNA polymerase overexpressed in Escherichia coli BL21 (DE3); set-up: species or system Hepatitis C virus subtype 1b
Hepatitis C virus [2] = experiment: Antiviral activity against Hepatitis C virus 1b infected in human HuH7 cells assessed as inhibition of viral replication after 3 days by luciferase reporter assay; format: functional, organism-based, Hepacivirus hominis, genotype 1b, Huh-7
Summary of the method: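 HCV 1b subgenomic luciferase reporter replicon (clone ET) cells, 2,500 per well, were exposed to a nine-point 1/4 dilution series for 3 days. Replication was read as luciferase activity. Values are means ± SD from 2 to 23 independent experiments run in quadruplicate.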

[3] = (§1) Cytotoxicity against LTR-Luc transfected human MT4 cells […] after 3 days by ATPLite assay; format: cell-based
[4] = Cytotoxicity against CMV-Luc transfected human HuH7 cells after 5 days; format: cell-based, Huh-7; conditions: for CC50 at 120 h: CMV-Luc transfected HuH7 cells; for CC50: huh-7, 120 h, 120 h
[5] = target: T1, DNA polymerase alpha catalytic subunit (Homo sapiens, UniProt P09884); experiment: Inhibition of human DNA polymerase alpha
T1 sequence (P09884 whole entry): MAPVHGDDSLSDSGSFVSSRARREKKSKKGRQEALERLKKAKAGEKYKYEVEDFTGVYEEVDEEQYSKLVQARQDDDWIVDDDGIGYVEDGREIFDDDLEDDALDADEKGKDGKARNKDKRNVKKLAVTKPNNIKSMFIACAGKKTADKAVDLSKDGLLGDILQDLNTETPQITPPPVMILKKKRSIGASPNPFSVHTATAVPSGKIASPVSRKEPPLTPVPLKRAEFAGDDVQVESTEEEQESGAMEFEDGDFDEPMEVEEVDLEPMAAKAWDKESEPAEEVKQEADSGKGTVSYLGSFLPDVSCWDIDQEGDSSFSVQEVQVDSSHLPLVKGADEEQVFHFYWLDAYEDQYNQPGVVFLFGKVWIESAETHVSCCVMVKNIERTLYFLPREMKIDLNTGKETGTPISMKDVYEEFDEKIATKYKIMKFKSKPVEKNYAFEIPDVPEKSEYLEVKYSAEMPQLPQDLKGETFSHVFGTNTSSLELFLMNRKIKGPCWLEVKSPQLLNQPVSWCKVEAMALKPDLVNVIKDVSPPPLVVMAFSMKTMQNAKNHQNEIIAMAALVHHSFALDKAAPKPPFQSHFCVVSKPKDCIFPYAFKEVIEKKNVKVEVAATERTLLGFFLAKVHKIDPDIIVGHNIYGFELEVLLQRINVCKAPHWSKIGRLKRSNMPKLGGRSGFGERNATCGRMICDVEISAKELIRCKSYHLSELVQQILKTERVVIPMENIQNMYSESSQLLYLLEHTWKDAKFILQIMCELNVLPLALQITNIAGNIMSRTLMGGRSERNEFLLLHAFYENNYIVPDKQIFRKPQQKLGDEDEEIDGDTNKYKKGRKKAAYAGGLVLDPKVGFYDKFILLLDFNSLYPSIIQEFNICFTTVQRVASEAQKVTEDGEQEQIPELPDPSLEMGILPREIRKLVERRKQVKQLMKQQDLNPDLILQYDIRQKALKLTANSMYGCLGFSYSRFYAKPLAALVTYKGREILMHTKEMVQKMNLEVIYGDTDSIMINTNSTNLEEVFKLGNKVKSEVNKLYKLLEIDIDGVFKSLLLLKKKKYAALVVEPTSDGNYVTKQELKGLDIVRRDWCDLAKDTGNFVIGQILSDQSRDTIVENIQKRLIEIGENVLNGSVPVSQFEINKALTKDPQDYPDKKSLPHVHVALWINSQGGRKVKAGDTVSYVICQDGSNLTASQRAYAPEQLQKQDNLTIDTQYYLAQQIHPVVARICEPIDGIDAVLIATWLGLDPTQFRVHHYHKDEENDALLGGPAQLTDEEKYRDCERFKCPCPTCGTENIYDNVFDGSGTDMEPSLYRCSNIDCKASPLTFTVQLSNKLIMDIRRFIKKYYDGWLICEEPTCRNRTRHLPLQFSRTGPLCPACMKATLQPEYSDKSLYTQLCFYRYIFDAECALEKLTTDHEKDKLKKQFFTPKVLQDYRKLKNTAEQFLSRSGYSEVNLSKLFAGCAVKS
Summary of the method: (§2)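 Each enzyme–compound pair was tested in duplicate over 0.8 to 100 μM, with 100 μM as the highest dose. Each run included a no-inhibitor control, a solvent dilution (0.016 to 2% DMSO) and the relevant reference inhibitor. Percent inhibition at 100 μM was recorded for polymerase γ.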

DNA polymerase beta = DNA polymerase beta (Homo sapiens, UniProt P06746); experiment: Inhibition of human DNA polymerase beta; summary of the method: as §2
[6] = target: T2, DNA polymerase subunit gamma-1 (Homo sapiens, UniProt P54098); experiment: Inhibition of human DNA polymerase gamma; summary of the method: as §2
T2 sequence (P54098 whole entry): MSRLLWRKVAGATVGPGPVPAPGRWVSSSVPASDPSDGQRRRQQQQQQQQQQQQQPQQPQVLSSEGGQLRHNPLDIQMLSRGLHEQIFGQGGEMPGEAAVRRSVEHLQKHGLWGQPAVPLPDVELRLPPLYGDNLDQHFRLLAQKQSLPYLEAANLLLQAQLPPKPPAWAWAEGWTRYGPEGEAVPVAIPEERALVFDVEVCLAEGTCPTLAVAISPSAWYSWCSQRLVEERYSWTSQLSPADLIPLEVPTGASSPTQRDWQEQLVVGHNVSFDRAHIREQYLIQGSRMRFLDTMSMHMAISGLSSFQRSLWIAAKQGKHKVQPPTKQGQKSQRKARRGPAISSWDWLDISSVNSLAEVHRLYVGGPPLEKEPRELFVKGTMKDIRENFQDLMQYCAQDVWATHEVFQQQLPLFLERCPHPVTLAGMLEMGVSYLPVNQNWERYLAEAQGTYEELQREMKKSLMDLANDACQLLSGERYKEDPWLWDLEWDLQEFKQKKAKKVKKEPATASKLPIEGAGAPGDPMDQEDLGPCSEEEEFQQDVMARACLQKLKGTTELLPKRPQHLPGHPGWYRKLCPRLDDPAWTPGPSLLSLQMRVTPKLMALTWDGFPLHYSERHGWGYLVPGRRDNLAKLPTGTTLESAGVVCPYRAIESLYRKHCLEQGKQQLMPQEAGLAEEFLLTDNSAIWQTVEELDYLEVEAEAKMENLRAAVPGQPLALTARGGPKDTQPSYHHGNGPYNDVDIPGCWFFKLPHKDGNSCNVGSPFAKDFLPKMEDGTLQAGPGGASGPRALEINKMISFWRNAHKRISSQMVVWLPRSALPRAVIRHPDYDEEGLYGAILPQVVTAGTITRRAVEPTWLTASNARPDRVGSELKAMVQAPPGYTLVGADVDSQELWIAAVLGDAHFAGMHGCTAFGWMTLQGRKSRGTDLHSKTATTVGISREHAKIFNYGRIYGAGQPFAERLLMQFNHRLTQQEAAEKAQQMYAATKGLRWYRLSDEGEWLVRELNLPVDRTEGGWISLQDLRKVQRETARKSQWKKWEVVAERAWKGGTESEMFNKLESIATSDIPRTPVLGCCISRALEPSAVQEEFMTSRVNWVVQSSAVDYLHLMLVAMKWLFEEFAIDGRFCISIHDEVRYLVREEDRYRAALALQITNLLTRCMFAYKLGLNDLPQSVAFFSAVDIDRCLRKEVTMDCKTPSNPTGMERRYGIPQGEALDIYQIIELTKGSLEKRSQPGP

[7] = target: Human immunodeficiency virus type 1 reverse transcriptase (Human immunodeficiency virus 1, UniProt Q72547); experiment: Inhibition of Human immunodeficiency virus 1 reverse transcriptase expressed in Escherichia coli by scintillation proximity assay
Summary of the method: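 N-terminal His6 HIV-1 RT was expressed in E. coli BL21(DE3), induced overnight at 37°C with 0.4 mM IPTG. The homodimer was purified by Ni-NTA and heparin chromatography. Activity was measured by scintillation proximity assay at 2.5 nM enzyme, with efavirenz as reference inhibitor.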

[8] = Inhibition of Dengue virus RNA-dependent RNA polymerase; summary of the method: as §2
MT4 = experiment: as §1; format: cell-based; conditions: mt4, 72 h, 72 h
Hepatitis C virus [9] = experiment: Inhibition of Hepatitis C virus 1b J4 recombinant NS5B Cdelta 21 RNA dependent RNA polymerase overexpressed in Escherichia coli BL21 (DE3) by RdRp primer-dependent transcription assay; set-up: species or system Hepatitis C virus subtype 1b
Hepatitis C virus [10] = experiment: Ratio of EC50 for Hepatitis C virus 796 infected in HuH7 cells to EC50 for Hepatitis C virus 796 harboring NNI P495L mutant site in NS5B infected in HuH7 cells; format: functional, Hepacivirus hominis, Huh-7
Summary of the method: (§3)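 NS5B NNI-site mutations were introduced into the genotype 1b ET subgenomic luciferase replicon by site-directed mutagenesis. RNA was made by in vitro transcription and tested in a transient-replication assay.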

Hepatitis C virus [11] = experiment: Ratio of EC50 for Hepatitis C virus 796 infected in HuH7 cells to EC50 for Hepatitis C virus 796 harboring NNI M423T mutant site in NS5B infected in HuH7 cells; format: functional, Hepacivirus hominis, Huh-7; summary of the method: as §3
Hepatitis C virus [12] = experiment: Ratio of EC50 for Hepatitis C virus 796 infected in HuH7 cells to EC50 for Hepatitis C virus 796 harboring NNI M414Q mutant site in NS5B infected in HuH7 cells; format: functional, Hepacivirus hominis, Huh-7; summary of the method: as §3
Hepatitis C virus [13] = experiment: Ratio of EC50 for Hepatitis C virus 796 infected in HuH7 cells to EC50 for Hepatitis C virus 796 harboring NNI Y448A mutant site in NS5B infected in HuH7 cells; format: functional, Hepacivirus hominis, Huh-7; summary of the method: as §3
Hepatitis C virus [14] = experiment: Ratio of EC50 for Hepatitis C virus 796 infected in HuH7 cells to EC50 for Hepatitis C virus 796 harboring NNI H95R mutant site in NS5B infected in HuH7 cells; format: functional, Hepacivirus hominis, Huh-7; summary of the method: as §3
Hepatitis C virus [15] = experiment: Ratio of EC50 for Hepatitis C virus 796 infected in HuH7 cells to EC50 for Hepatitis C virus 796 harboring NNI C316Y mutant site in NS5B infected in HuH7 cells; format: functional, Hepacivirus hominis, Huh-7; summary of the method: as §3
Hepatitis C virus [16] = experiment: Inhibition of Hepatitis C virus 1b J4 recombinant NS5B Cdelta 21 RNA dependent RNA polymerase overexpressed in Escherichia coli BL21 (DE3) assessed as [alpha-33P]UTP incorporation by RdRp primer-independent transcription assay; set-up: species or system Hepatitis C virus subtype 1b
Summary of the method: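 De novo (primer-independent) RdRp assay: 190 nM NS5BΔ21 (1b J4) with 86 nM HCV 3′ UTR template RNA, 0.5 mM each ATP/GTP/CTP, 10 μM UTP plus [α-³³P]UTP, in 20 mM Tris-HCl pH 7.5, 1 mM DTT, 5 mM MgCl₂, 20 mM NaCl. Incubated 2 h at room temperature, stopped with EDTA/tRNA, TCA-precipitated on filters, and scintillation-counted. Quadruplicate.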

SMILES: COc1ccc(C2C3=C(CC(C)(C)CC3=O)Nc3ccccc3N2C(C)=O)cc1OCc1ccccc1 (stereo not drawn)
- IC50 (Hepatitis C virus [1]): 7.9 µM
- EC50 (Hepatitis C virus [2]; Hepatitis C virus, genotype 1b, Huh-7, 72 h): 12.3 µM
- CC50 at 72 h [3]: 32 µM
- CC50 at 120 h [4]: 32 µM
- IC50 [5]: > 100 µM
- IC50 (DNA polymerase beta): > 100 µM
- IC50 [6]: > 100 µM
- IC50 [7]: > 32 µM
- IC50 [8]: > 100 µM

SMILES: CC(=O)N1c2ccccc2NC2=C(C(=O)CC(C)(C)C2)C1c1ccc(OCc2ccccc2)cc1Cl (single isomer, unassigned; 5b)
- EC50 (Hepatitis C virus [2]; huh-7): 3.9 µM
- CC50 (MT4): 17.3 µM
- CC50 [4]: 53.7 µM
- IC50 (Hepatitis C virus [9]): 83.1 µM

SMILES: CC(=O)N1c2ccccc2NC2=C(C(=O)CC(C)(C)C2)C1c1ccc(OCc2ccccc2)cc1 (stereo in doubt; 3)
- IC50 (Hepatitis C virus [1]): 3 µM
- EC50 (Hepatitis C virus [2]; huh-7): 5.8 µM
- CC50 at 72 h [3]: 32 µM
- CC50 at 120 h [4]: 32 µM

SMILES: c1ccc2occc2c1 [BENZOFURAN]
- fold change (FC) (Hepatitis C virus [10]): 10
- fold change (FC) (Hepatitis C virus [11]): 10
- fold change (FC) (Hepatitis C virus [12]): 10
- fold change (FC) (Hepatitis C virus [13]): 10
- fold change (FC) (Hepatitis C virus [14]): 10
- fold change (FC) (Hepatitis C virus [15]): 10

SMILES: CC(=O)N1c2ccccc2NC2=C(C(=O)CC(C)(C)C2)C1c1ccc(OCc2ccccc2)cc1Cl (stereo in doubt; 5)
- CC50 at 72 h [3]: 16.7 µM
- CC50 at 120 h [4]: 35.5 µM

SMILES: CC(=O)N1c2ccccc2NC2=C(C(=O)CC(C)(C)C2)C1c1ccc(OCc2ccccc2)c(Cl)c1 (single isomer, unassigned; 4b)
- EC50 (Hepatitis C virus [2]; huh-7): 0.6 µM
- CC50 (MT4): 12.9 µM
- CC50 [4]: 21.2 µM
- IC50 (Hepatitis C virus [9]): 35.9 µM
- IC50 (Hepatitis C virus [16]): > 32 µM

SMILES: CC(=O)N1c2ccccc2NC2=C(C(=O)CC(C)(C)C2)C1c1ccc(OCc2ccccc2)c(Cl)c1 (stereo in doubt; 4)
- EC50 (Hepatitis C virus [2]; huh-7): 2.2 µM
- CC50 at 72 h [3]: 22.1 µM
- CC50 at 120 h [4]: 40.2 µM
